System: MS2 coat protein
Test: apparent Kd, MS2 coat protein; higher = weaker binding; RNA-MaP array; FMN 200 µM where present
How it was run: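 Apparent Kd: the median of filtered binding-curve fits from single clusters. Designs were transcribed on Illumina sequencing-chip clusters by stalled E. coli RNA polymerase and titrated with SNAP-549-labelled MS2 coat protein from 0.7 or 1.5 nM, doubling to 3 µM, in 100 mM Tris-HCl pH 7.5, 80 mM KCl, 4 mM MgCl2, BSA, DTT, yeast tRNA and Tween-20. Each series ran without and then with constant ligand, and green signal was normalised to red-channel RNA signal and control-cluster median Fmax.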

[1] = designed as: OFF switch for flavin mononucleotide, no ligand
[2] = ligand present: flavin mononucleotide, designed as: OFF switch for flavin mononucleotide
[3] = designed as: ON switch for flavin mononucleotide, no ligand
[4] = ligand present: flavin mononucleotide, designed as: ON switch for flavin mononucleotide

| Sequence | apparent Kd [1] | apparent Kd [2] | apparent Kd [3] | apparent Kd [4] |
| --- | --- | --- | --- | --- |
| CUUUUGUGAGGAUAUCAGUAGUAAUAAAAUAAAAUAACUACUGAGAAGGCACAUGAGGAUCACCCAUGUUCCUC | 32 nM | 145 nM | – | – |
| CUCAUGUCAGGAUAUAGCCACAUGAGGAUCACCCAUGUGGACUAGAAGGGACAUGAGGAUCACCCAUGUAUGAA | 11.4 nM | 10.2 nM | – | – |
| UGUAAGAUGCAGAAGGUGUUAGCUAGAGCUACGACAUGAGGAUCACCCAUGUACUAGAAACAGUACAAGGAUAUGCAUCUUACU | – | – | 18 nM | 6.53 nM |
| AAUUCACAUGAGGAUCACCCAUGUCAGGAUAUGGUUUCACGUGUUUCUGUGCUUGAGGCCAGAAGGGACAGCUA | 65.5 nM | 76.5 nM | – | – |
| GGGUAAUAUCGAGGAUAUGUCUAGACACAUGAGGAUCACCCAUGUAUGUGUAUAGAAGGCGAUAUUAACAGCAUGUUACAUGGG | – | – | 291 nM | 60.5 nM |
| GGUGGACAUGAGGAUCACCCAUGUGAGGAUAUCGGCCGGUUCGCGGUGGCUGGCGUCUCGAGAAGGCGCAUAGU | 36.9 nM | 40.2 nM | – | – |
| GUGUAGUCAGGAUAUACAGAGGAAGAUAAUACAAUAUAAGUACAUGAGGAUCACCCAUGUAGAAGGGACAGUGU | 30.8 nM | 32.4 nM | – | – |
| AUGCUUCACACAGGAUAUACAUGAGGAUCACCCAUGUGUCCAAAGUAGCUGACACGAGCUACGCGGUAGAAGGGUGUGAAGCAU | 17.3 nM | 54.3 nM | – | – |
| UUUUAUUAGUAAGGAUAUACUAGCGAUUAGCUUGUAGAAGGUACAGUCUUAUGUAUAGCAUGUUAACAUGAGGAUCACCCAUGU | – | – | 20.9 nM | 14 nM |
| CCUAGUUGGUAAGGAUAUCCUACACUGUUCUGACCCGUGCAAGCUACAUGAGGAUCACCCAUGUGGGAGAAGGUGCGUCAACGU | 12.7 nM | 11.9 nM | – | – |
| ACGGCAAUCACAGGAUAUGGUUACAUGAGGAUCACCCAUGUCUAGGGUCUAAUUAGGUAUAACUACCAGAAGGGUGAAGGCCUA | 97.1 nM | 80.1 nM | – | – |
| GGCGAACAGGCUAACAUGAGGAUCACCCAUGUGGACUCAUGGUAGGAUAUGCUGUACAAAGUACAGCAGAAGGGCCGGUGAGCC | – | – | 139 nM | 376 nM |
| AGUGUCAUCGAGAAGGCCUUGACAUGAGGAUCACCCAUGUUAUAACAUGGGAGGAUAUCGAUGAUACAGCUACGUUUCGUAGCA | – | – | 509 nM | 46.7 nM |
| CUCGUGUUAGGAUAUGGAUAGCCGUUUGACGAGCGAGGGCACUAGAAGGAACAUGAGGAUCACCCAUGUAAAAA | 21.3 nM | 21.1 nM | – | – |
| AAACAUGUCCGAGGAUAUCUGAAAACAUUUUUAAGAGAAGGCGGACAUGAGGAUCACCCAUGUCUCUCCUCAUCAAAUCCAAAU | 17.5 nM | 73.2 nM | – | – |
| AGUGUCAUCCAGAAGGCCUCAUUACAUGAGGAUCACCCAUGUAAUCGUGGGAGGAUAUGGAUGAUACAGCUACGUUUCGUAGCA | – | – | 7.42 nM | 4.65 nM |
| GUAUAUCACUCAGGAUAUCUGUAAUUUAUUGAAACAUGAGGAUCACCCAUGUUCAUAAAUUUAUAGGAGAAGGGAGAGAUAUAC | – | – | 4.39 nM | 4.58 nM |
| GCGACGCGGGAAGGAUAUCCGCUCAGGAGUGUCUCAUGCUAACAUGAGGAUCACCCAUGUUGUCCGGAGAAGGUCCUGUCAGGC | 152 nM | 288 nM | – | – |
| AGCAACAUGAGGAUCACCCAUGUUGGUUCGAAAACGGACUCACAGGAUAUACGGCAUAAUCGCUCGUAGAAGGGUGCGUCCUCA | – | – | 14 nM | 12.8 nM |
| AUUUAAUUUAGCGAGAUCACAUGAGGAUCACCCAUGUAUAUAUAGGAUAUCAGCUCGUUUAGAGCUGAGAAGGAUAUAUACCGC | 89.8 nM | 147 nM | – | – |
| AAAAAGGCAGGAUAUACAUGAGGAUCACCCAUGUGAAAAAAAAAAAAAAAAAAAAAGUGUAGAAGGGUCAAAAA | 56.9 nM | 46.7 nM | – | – |
| AGCUACGUUUCGUAGCAGCUAGGUGAGGAUAUUCAAUUGUUCACAUGAGGAUCACCCAUGUAUGUGAAGAAGGCGCCUAGAAAG | – | – | 7.16 nM | 5.34 nM |
| AGCCAAGCAGGAUAUGCCCGGGAUAACAUGAGGAUCACCCAUGUGACCGAUUGAUGUCCUGCAGAAGGGCUUGGGA | 15.6 nM | 79.8 nM | – | – |
| AAAUAAGUUGCAGGAUAUUAUUUUUGAUAAAUAUAAGAAGGGCAACAAACCUCACAUGAGGAUCACCCAUGUACCCAUGUAUCU | 65.5 nM | 30 nM | – | – |
| GUGUACAGAGGAUAUACAGGAGCAUGGAAACAUGCAACUUCACAUGAGGAUCACCCAUGUAGAAGGCUGUACAC | 16 nM | 47.9 nM | – | – |
| AUCAGCUCGUCAGGAUAUAUGUCACUGCUUCGGCAGUGUGGUAAGAUUACAUGAGGAUCACCCAUGUAGAAGGGACGAGCUGAU | 6.12 nM | 6.9 nM | – | – |
| AGUACGUCAGGAUAUCUGAUGUCUAACUUCGGUUAGACAUCAGAGAAGGGACAUGAGGAUCACCCAUGUACAAA | 41.8 nM | 36.9 nM | – | – |
| GUCGGAAACGACAAAAGUAGCAUAGGAGAAGGCAUGUCAAAGACAUGAGGAUCACCCAUGUAGCAUGAGGAUAUCCUAUGCUAC | – | – | 5.24 nM | 4.97 nM |

| Sequence | apparent Kd [1] | apparent Kd [2] | apparent Kd [3] | apparent Kd [4] |
| --- | --- | --- | --- | --- |
| UAAACACCCUCAUGUACCUGAGGACAUGAGGAUCACCCAUGUAAGGAUAUAGCCAUUAAAUCUAACUAGAAGGUAUAGGAAAUC | 865 nM | 529 nM | – | – |
| UCUCAUAUGCAGGAUAUCCAUGGCGGGCGGAGAGGAGAAGGGCAUACAUGAGGAUCACCCAUGUGUCCCGUGGG | 27.2 nM | 41.2 nM | – | – |
| GAGUGGAAGUAAGGAUAUAUAAUGAUAAUCACAGUAGAAGGUACUAACAUGAGGAUCACCCAUGUAGGACUAUACCAGAGAGGG | – | – | 17.4 nM | 16 nM |
| UCAUUGGUAGUGAGGAUAUCGGUGUGAUGGAAUGACGAGAAGGCACAUGAGGAUCACCCAUGUAAGAUUGGGCU | 314 nM | 436 nM | – | – |
| CUCGUGUGAGGAUAUCUAUUCCACGGACGGGAGUCUUGAUGAGAGAAGGCACAUGAGGAUCACCCAUGUAAUAA | 140 nM | 86.7 nM | – | – |
| GUGAGGUAAGGAUAUAGGAGAAAAGAUAAGGUAUGAGAGUUCUAGAAGGUACAUGAGGAUCACCCAUGUUAGGG | 224 nM | 193 nM | – | – |
| AGGUAAACCACAGGAUAUGGCUAGUAUAACUAGCCAGAAGGGUGGUCGAAACCAUGUAAAUACAUGAGGAUCACCCAUGUGUCC | – | – | 400 nM | 131 nM |
| UCAUUUCAGUAAGGAUAUUAAAUCAUGACGAUACAUGAGGAUCACCCAUGUUAAGAAGGUACUAAUACAAAUAAUGCAUUGUUC | 12.8 nM | 11.1 nM | – | – |
| GAUCGAAACACUCCUUACACUACAUGAGGAUCACCCAUGUAGCAGGAUAUCAUUGCUCCUCGCUGUGAGAAGGGCUACGGGCGA | 7.3 nM | 14 nM | – | – |
| UGGUACUAGGGAGGAUAUGGGAAGAUACAUGAGGAUCACCCAUGUUUAAGAAUGCCGAGAGGCAACUAGAAGGCCCUAGUUCCU | – | – | 390 nM | 19.5 nM |
| AGACGGAUCCGCGGUCGAUGCUAACUAGAAGGGCAGGUCACAUGAGGAUCACCCAUGUAGUAUAUGUAGGAUAUAGGAAGCGUU | – | – | 75 nM | 15.8 nM |
| AACCAUGUCCGAGGAUAUCUGGAAACAUUUCCAAGAGAAGGCGGACAUGAGGAUCACCCAUGUCUCUCCUCAUCAAAUCCAAGU | 12.4 nM | 94.6 nM | – | – |
| ACGCCCUGAGGAUAUCUUUUCCCGUACAUGAGGAUCACCCAUGUUUUCCUCCGUGCUUCGAGAGAAGGCAGGCCCA | 807 nM | 436 nM | – | – |
| CCACCCUGAGGAUAUCCACCCUCAUACAUGAGGAUCACCCAUGUUCAUGCCUGAGUUCCCGGAGAAGGCAGAUUCC | 109 nM | 87.2 nM | – | – |
| GGGCUGUCAGGAUAUGCUUCGGCUUCGGAAAUGAAGUUGAAGUAGAAGGGACAUGAGGAUCACCCAUGUGGCCC | 28.9 nM | 35 nM | – | – |
| CGGUAUAUGAAGGGCGAAAGCCCACAUGAGGAUCACCCAUGUAGAAGGCGGGCCGCAACGCGGCCCGAGGAUAUACAAUAUACA | 6.5 nM | 12.4 nM | – | – |
| AAAUAAAGUACCUUGAUAUCCUCACAUGAGGAUCACCCAUGUCAGGAUAUUUGUCCUAAAAGGACAGAGAAGGGACAAGGUAUA | 5.82 nM | 6.19 nM | – | – |
| ACUAGAUGAGGAUAUGCAUAUUUUCGUGUUCUUCUAGGUUAACAUGAGGAUCACCCAUGUAGAAGGCGUCUGGA | 19.6 nM | 37.7 nM | – | – |
| ACAUACAUUCGAGGAUAUCGGUGAUAACUCAAACGAGAAGGCGAUUUAAAACAUAAUGCUGUAGACAUGAGGAUCACCCAUGUA | – | – | 497 nM | 137 nM |
| UAUAUGUCAGGAUAUUAAUUAAGAUGGAAUUUAGUCUUAGUUGAGAAGGGACAUGAGGAUCACCCAUGUUCCUC | 19.7 nM | 159 nM | – | – |
| UUAAAUCAUGUAGGAUAUGCAUGGCGAAGCUACGCAGAAGGACAUGAGGAUCACCCAUGUUAUAGCUACCGAUUAAGGUGGCAA | 92.9 nM | 246 nM | – | – |
| AGAUGACAAAGUCAUCUCGCUUUGACAUGAGGAUCACCCAUGUAGGAUAUAUUACUCAAAGAGUAAUAGAAGGACAUGUUUCUG | 72.7 nM | 163 nM | – | – |
| ACAUGAGGAUCACCCAUGUAUACAUAGGAUAUUGGUGAUCAGGCAUGUUUUACAGGAUAUGUCUGCGAGAAGGAUGCAAGUUGC | – | – | 557 nM | 424 nM |
| GGAUAGGACAGAGGAUAUACGUGCUAGAGAUACUGGCAAAAUUUCCUCACAUGAGGAUCACCCAUGUAGAAGGCUGUCCUAUCG | 16.6 nM | 374 nM | – | – |
| AAAAGCAACACAGGAUAUAUCACGGGUGAUUUGAUAGAAGGGUGAGCGAAAGAGAGCAACAUGAGGAUCACCCAUGUAUGUUUG | – | – | 304 nM | 184 nM |
| GGACGUCAGAUUAACAUGAGGAUCACCCAUGUCUUUUGACAUGAGGAUAUCGAUCCUAAUUGGAUCGAGAAGGCAUGGACGUCC | – | – | 1180 nM | 96.8 nM |
| GUGGCUAGUGCAGGAUAUCGGCGCGUGUAGUGUCGAGAAGGGCACAUGAGGAUCACCCAUGUGAUCAAUCACUGCUAAGGCCGC | 5.12 nM | 5.38 nM | – | – |

Reference: the EternaBench riboswitch data
